Eight compounds from ChEMBL document CHEMBL1133088 (J Med Chem, 2000) can be followed below.

Series [1] is described as follows: % lactone at different intervals of time in PBS suspension. It counts as ADME. Conditions: buffer. The method in brief:
(§1)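 Lactone-ring hydrolysis of 1 uM drug at 37 °C and pH 7.4, incubated in PBS, in PBS containing physiologically relevant HSA or albumin-free red blood cells, or in whole human blood. Isocratic acetonitrile/2% triethylamine acetate (pH 5.5) at 1 mL/min; lactone eluted near 7.0 min, carboxylate near 2.0 min.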

Series [2] in a line: % lactone at different intervals of time in PBS with RBC suspension. The series is classed as ADME. Conditions: erythrocytes. The method, boiled down: as §1
Series [3] can be described thus: Equilibrium association constant interacting with unilamellar vesicles of negatively charged DMPG in PBS buffer at pH of 7.4 and 37 degrees celsius. The series is classed as ADME. Conditions: pH 7.4. The method in brief: (§2)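 Fluorescence anisotropy titration of 1 uM total drug with small unilamellar vesicles (DMPC or DMPG) in PBS, pH 7.4, 37 °C. SUVs were sonicated from 10 mg/mL lipid stocks and annealed 30 min at 37 °C; DMPG pH was readjusted to 7.4. Readings were taken about 0.5–1 min after mixing. K came from least-squares slopes of double-reciprocal plots (1/bound fraction vs 1/[lipid]).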

For the next series, the species on record is Homo sapiens. The series is described as follows: % lactone at different intervals of time in human blood. It counts as ADME, organism-based. The method, boiled down:
as §1

The nature of series [4]: Half life for of compound in PBS with RBC suspension. The conditions noted are these: RBC (red blood cell) suspension in PBS. The series is classed as ADME. The method, boiled down: as §1
Series [5] can be described thus: Half life of compound in PBS with HSA suspension. It counts as ADME. The conditions noted are these: human, HSA (human serum albumin) in PBS. The method in brief: as §1
Series [6] can be described thus: Equilibrium association constant interacting with unilamellar vesicles of electroneutral in PBS buffer at pH 7.4. It counts as ADME. The method, boiled down: as §2
The nature of series [7]: Half life in human blood. The series is classed as ADME, organism-based. The conditions noted are these: whole blood. The method in brief:
as §1

Series [8] is described as follows: Half life of compound in PBS suspension. It counts as ADME. The method, boiled down: as §1
Series [9] in a line: % lactone at different intervals of time in PBS with HSA suspension. It counts as ADME. The conditions noted are these: human, buffer. The method, boiled down:
as §1

In series [10] the test system is MDA-MB-435. As to the kind of experiment: Inhibition against MDA-MB-435 human breast cancer cells in the presence of 1 mg/mL HSA.
A further series has as its system Tumor Cell line. As to the kind of experiment: Mean GI50 against variety of human tumor cell lines. The series is classed as functional. The method, boiled down: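 NCI tumour cell panel: 5000–40 000 cells/well preincubated 24 h at 37 °C, then exposed 48 h (5% CO2) to five 10-fold dilutions from DMSO stocks. Highest well concentration in routine testing was 10^-4 M. Growth was read by sulforhodamine B protein staining.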

Series [11] concerns MDA-MB-435. The series is described as follows: Inhibition against MDA-MB-435 human breast cancer cells in the absence of HSA. It counts as functional, cell-based. The method, boiled down:
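MDA-MB-435 S human breast cancer cells exposed to drug with or without added HSA. Viability was read after a 3-day growth assay by sulforhodamine B staining of protein remaining attached to the dish.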

The nature of series [12]: Inhibition against MDA-MB-435 S human breast cancer cells in the absence of albumin. It counts as functional, cell-based. The method, boiled down:
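Read-out was sulforhodamine B, which stains protein in cells and cell fragments still attached to the dish bottom, including dying or dead attached cells. IC50 was derived from the cell survival profiles.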

The test system of series [13] is U-87 MG. As to the kind of experiment: Inhibition of tumor growth at day 28 postimplantation after administration of 3 mg/kg/day in nude mouse U87 glioma subcutaneous model system. The series is classed as functional, U-87MG ATCC. Conditions: sc, 672 h.
Series [14] has as its system U-87 MG. As to the kind of experiment: Inhibition of tumor growth at day 28 postimplantation after administration of 10 mg/kg/day in nude mouse U87 glioma subcutaneous model system. It counts as functional, U-87MG ATCC. Conditions: sc, 672 h.

Broadly, the half-life is the time needed for the level to fall by half in the phase considered. Low readings indicate rapid decline, high ones slow decline. In the case of `CCc1c2c(nc3ccc(O)cc13)-c1cc3c(c(=O)n1C2)COC(=O)[C@]3(O)CC` [7-ETHYL-10-HYDROXYCAMPTOTHECIN], the Lactone is 15.3% in [1], 37.5% in series [2] and 19.5% in the series listed under Homo sapiens. In [3], this compound had a KDMPG of 160 M⁻¹. The half-life in series [4] stood at 24.4 min; in [5], 36.1 min; in series [7] it was 32 min; in [8], 20.9 min. The same compound gave a KDMPC in [6] of 260 M⁻¹.
What is called IC50 is the concentration that gives 50% inhibition. Usually GI50 stands for the concentration giving 50% growth inhibition. Take `CC[C@@]1(O)C(=O)OCc2c1cc1n(c2=O)Cc2cc3ccccc3nc2-1` [CAMPTOTHECIN]: the Lactone in series [1] is reported as 17%; in series [9], < 0.5%; in series [2] it was 34.6%; in the series listed under Homo sapiens it was 5.3%. For the same compound, the KDMPG in [3] worked out at 100 M⁻¹. Besides, the half-life in series [4] turned out to be 30.8 min; in series [5], 11.9 min. Moreover, the concentration for half-maximal inhibition (IC50) in the series with MDA-MB-435 [10] stood at 375 nM; in the series with MDA-MB-435 [11], 15 nM. The compound also had a GI50 in the series with Tumor Cell line of 44 nM. This compound displayed a KDMPC in series [6] of 100 M⁻¹.
Consider `CC[C@@]1(O)C(=O)OCc2c1cc1n(c2=O)Cc2c-1nc1ccccc1c2[Si](C)(C)CCCCl`, for which the Lactone worked out at 12% in [1], 2.7% in series [9], 43.4% in [2] and 2.2% in the series filed under Homo sapiens. Besides, the KDMPG in [3] stood at 2500 M⁻¹. In addition, the half-life in series [4] amounted to 59.7 min; in series [5], 16 min; in [7] it was 85.6 min; in [8] it was 23.3 min. The compound also showed a KDMPC in series [6] of 2800 M⁻¹.
As usually defined, the inhibition in vivo is how much of the control response was suppressed. As to `CC[C@@]1(O)C(=O)OCc2c1cc1n(c2=O)Cc2c-1nc1ccc(O)cc1c2[Si](C)(C)C(C)(C)C` [AR-67], the Lactone in series [1] came out at 10.2%; in series [9], 10.5%; in series [2] it was 41.4%; in the series listed under Homo sapiens, 30.5%. Further, in [3], the KDMPG was found to be 2800 M⁻¹. Also, in [12], it took 14 nM to reach half-maximal inhibition (IC50). Also, the half-life in series [4] (human) is 51.4 min; in series [5], 119 min; in series [8], 31.8 min. The compound also registered a concentration for 50% growth inhibition (GI50) in the series with Tumor Cell line of 21 nM. Also, in the series on U-87 MG [13], the inhibition in vivo at 3 mg/kg/day is 61%. Also, the inhibition in vivo at 10 mg/kg/day in the series on U-87 MG [14] came out at 73%. The compound further had a KDMPC in [6] of 2500 M⁻¹.
As for `CC[C@@]1(O)C(=O)OCc2c1cc1n(c2=O)Cc2c-1nc1ccccc1c2[Si](C)(C)C(C)(C)C`, the Lactone was 12.2% in [1], 0.1% in series [9], 59.4% in series [2] and 1% in the series listed under Homo sapiens. Also, the KDMPG in series [3] was 16000 M⁻¹. For the same compound, the half-life worked out at 79.4 min in series [4], 46.3 min in series [5], 71 min in series [7] and 27.9 min in series [8]. In [6], this compound had a KDMPC of 15500 M⁻¹.
Turning to `CC[C@@]1(O)C(=O)OCc2c1cc1n(c2=O)Cc2cc3cc(O)ccc3nc2-1` [HYDROXYCAMPTOTHECIN], the GI50 in the series with Tumor Cell line was 36 nM.
In [3], `CC[C@@]1(O)C(=O)OCc2c1cc1n(c2=O)Cc2cc3c(CN(C)C)c(O)ccc3nc2-1` [TOPOTECAN] returned a KDMPG of 50 M⁻¹. In series [6], this compound showed a KDMPC of 10 M⁻¹.
As for `CC[C@@]1(O)C(=O)OCc2c1cc1n(c2=O)Cc2c-1nc1ccc(O)cc1c2[Si](C)(C)CCCCl`, the Lactone in [1] was 11.3%; in series [9], 17.2%; in series [2], 50.2%; in the series filed under Homo sapiens it was 17.8%. In addition, the KDMPG in [3] came out at 1200 M⁻¹. Moreover, the half-life stood at 67.7 min in series [4], 48 min in [5], 65.3 min in series [7] and 29.5 min in [8]. Also, the KDMPC in series [6] came out at 2200 M⁻¹.
